Experimental data from ChEMBL document CHEMBL3763118, “Trioxolane-Mediated Delivery of Mefloquine Limits Brain Exposure in a Mouse Model of Malaria” (ACS Med Chem Lett, 2015).
The source made the active and inactive calls. The rule behind the calls is not given here.

How the values were obtained:
Plasmodium chabaudi [1] = test: Antimalarial activity against Plasmodium chabaudi infected in Balb/c mouse assessed as parastemia at 10 mg/kg, ip measured 13 day postinoculation; assay type: functional
Plasmodium falciparum = test: Antiplasmodium activity against Plasmodium falciparum W2 by flow cytometry; assay type: functional, organism-based
In short: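 Activity against P. falciparum, reported as EC50, the mean of three or six separate determinations.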

Plasmodium chabaudi [2] = test: Antimalarial activity against Plasmodium chabaudi infected in Balb/c mouse assessed as parastemia at 10 mg/kg, ip administered as single dose measured 7 day postinoculation (reference value: 34 +/- 2.3 %); assay type: functional
Plasmodium berghei [3] = test: Antimalarial activity against Plasmodium berghei infected in Swiss-Webster mouse assessed as mouse survival upto day 28 at 10 mg/kg qd for 4 days administered via oral gavage; assay type: functional, organism-based
In short: (§1)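 Female Swiss-Webster mice (n = 5 per arm) inoculated with 10^6 P. berghei parasites. Compound or vehicle given by oral gavage once daily for 4 days, starting on the day of inoculation. Parasitemia, morbidity and mortality recorded daily over 28 days; mice euthanized as required by study protocol.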

Plasmodium chabaudi [4] = test: Antimalarial activity against Plasmodium chabaudi infected in Balb/c mouse assessed as parastemia at 10 mg/kg, ip administered as single dose measured 4 day postinoculation (reference value: 4.6 +/- 0.5 %); assay type: functional
[5] = Drug level in Plasmodium chabaudi infected Balb/c mouse brain at 10 mg/kg, ip at 24 hrs by LC-MS/MS analysis; assay type: ADME, organism-based; conditions: read-out: Drug uptake
In short: (§2)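 P. chabaudi-infected mice given a single 10 mg/kg i.p. dose. Blood and brain were sampled over 24 h and analysed for drug concentrations. Plasma concentration–time course used; brain levels reported at three time points.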

[6] = Stability in human blood after 240 mins by LC/MS analysis; assay type: ADME; conditions: whole blood, read-out: Stability
In short: (§3)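 Compounds were incubated at 37 °C in human plasma or whole blood for 240 min (120 min in some plasma cases). The value is the percent of parent remaining.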

Plasmodium berghei [7] = test: Antimalarial activity against Plasmodium berghei infected in Swiss-Webster mouse assessed as decrease in parasitemia at 10 mg/kg qd for 4 days administered via oral gavage; assay type: functional, organism-based; in short: as §1
[8] = Stability in human plasma after 240 mins by LC/MS analysis; assay type: ADME, cell-free; conditions: read-out: Stability; in short: as §3
[9] = Ratio of drug level in human blood to plasma; assay type: ADME, cell-free; conditions: whole blood and plasma
[10] = Tmax in Plasmodium chabaudi infected Balb/c mouse plasma at 10 mg/kg, ip by LC-MS/MS analysis; assay type: ADME, organism-based; in short: as §2
[11] = AUC (infinity) in Balb/c mouse at 50 mg/kg, ip by LC-MS/MS analysis; assay type: ADME, organism-based; design: dose 50 mg/kg, time infinity, route intraperitoneal; conditions: in vivo
In short: (§4)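 Noncompartmental plasma PK after one i.p. dose of 50 mg/kg in uninfected mice and in P. chabaudi-infected mice. Parameters are terminal t1/2, tmax, Cmax, AUCinf, CL/F, Vz/F, MRTlast and MRTinf. F is the fraction of drug reaching systemic exposure after the i.p. dose.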

Plasmodium chabaudi [12] = test: Antimalarial activity against Plasmodium chabaudi infected in Balb/c mouse assessed as parastemia at 50 mg/kg, ip measured 7 day postinoculation (reference value: 34 +/- 2.3 %); assay type: functional
In short: (§5)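 Mice infected with P. chabaudi received one i.p. dose on day 4 postinoculation. Parasitemia (%) was measured on days 4, 7 and 13 postinoculation and reported as mean ± SEM. Animals in poor health were sacrificed on day 8 as the protocol required.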

[13] = Apparent volume of distribution during terminal phase in Plasmodium chabaudi infected Balb/c mouse at 50 mg/kg, ip by LC-MS/MS analysis; assay type: ADME, organism-based; conditions: in vivo, read-out: Vz/F; in short: as §4
[14] = Apparent oral clearance in Balb/c mouse at 50 mg/kg, ip by LC-MS/MS analysis; assay type: ADME, organism-based; conditions: in vivo; in short: as §4
Plasmodium chabaudi [15] = test: Antimalarial activity against Plasmodium chabaudi infected in Balb/c mouse assessed as parastemia at 8 mg/kg, ip measured 7 day postinoculation (reference value: 34 +/- 2.3 %); assay type: functional; in short: as §5
Plasmodium chabaudi [16] = test: Antimalarial activity against Plasmodium chabaudi infected in Balb/c mouse assessed as parastemia at 16.5 mg/kg, ip measured 13 day postinoculation; assay type: functional; in short: as §5
[17] = Cmax in Balb/c mouse at 50 mg/kg, ip by LC-MS/MS analysis; assay type: ADME, organism-based; design: dose 50 mg/kg, route intraperitoneal; conditions: in vivo; in short: as §4
[18] = Mean residence time (infinity) in Plasmodium chabaudi infected Balb/c mouse at 50 mg/kg, ip by LC-MS/MS analysis; assay type: ADME, organism-based; conditions: in vivo; in short: as §4
Plasmodium chabaudi [19] = test: Antimalarial activity against Plasmodium chabaudi infected in Balb/c mouse assessed as parastemia at 16.5 mg/kg, ip measured 4 day postinoculation (reference value: 4.6 +/- 0.5 %); assay type: functional; in short: as §5
Plasma [20] = test: Prodrug activation in Plasmodium chabaudi infected Balb/c mouse plasma assessed as mefloquine level at 50 mg/kg, ip at 24 hrs by LC-MS/MS analysis; assay type: organism-based; conditions: in vivo
In short: (§6)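 Infected mice (P. chabaudi) each got one i.p. dose of 50 mg/kg of the trioxolane conjugate. Blood and brain were collected over 24 h. Plasma and brain were analysed for intact conjugate and for released mefloquine.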

[21] = Apparent oral clearance in Plasmodium chabaudi infected Balb/c mouse at 50 mg/kg, ip by LC-MS/MS analysis; assay type: ADME, organism-based; conditions: in vivo; in short: as §4
[22] = Tmax in Plasmodium chabaudi infected Balb/c mouse plasma at 50 mg/kg, ip by LC-MS/MS analysis; assay type: ADME, organism-based; in short: as §6
Plasmodium chabaudi [23] = test: Antimalarial activity against Plasmodium chabaudi infected in Balb/c mouse assessed as parastemia at 50 mg/kg, ip measured 4 day postinoculation (reference value: 4.6 +/- 0.5 %); assay type: functional; in short: as §5
Plasma [24] = test: Prodrug activation in Plasmodium chabaudi infected Balb/c mouse plasma assessed as mefloquine level at 50 mg/kg, ip at 30 mins by LC-MS/MS analysis; assay type: organism-based; conditions: in vivo, 0.5 h; in short: as §6
[25] = Terminal half life in Plasmodium chabaudi infected Balb/c mouse at 50 mg/kg, ip by LC-MS/MS analysis; assay type: ADME, organism-based; conditions: in vivo, read-out: beta t1/2 (converted); in short: as §4
[26] = Mean residence time (last) in Plasmodium chabaudi infected Balb/c mouse at 50 mg/kg, ip by LC-MS/MS analysis; assay type: ADME, organism-based; conditions: in vivo; in short: as §4
Plasmodium chabaudi [27] = test: Antimalarial activity against Plasmodium chabaudi infected in Balb/c mouse assessed as parastemia at 8 mg/kg, ip measured 4 day postinoculation (reference value: 4.6 +/- 0.5 %); assay type: functional; in short: as §5
[28] = AUC (infinity) in Plasmodium chabaudi infected Balb/c mouse at 50 mg/kg, ip by LC-MS/MS analysis; assay type: ADME, organism-based; design: dose 50 mg/kg, route intraperitoneal, time infinity; conditions: in vivo; in short: as §4
[29] = Tmax in Balb/c mouse at 50 mg/kg, ip by LC-MS/MS analysis; assay type: ADME, organism-based; conditions: in vivo; in short: as §4
Plasmodium chabaudi [30] = test: Antimalarial activity against Plasmodium chabaudi infected in Balb/c mouse assessed as parastemia at 16.5 mg/kg, ip measured 7 day postinoculation (reference value: 34 +/- 2.3 %); assay type: functional; in short: as §5
[31] = Apparent volume of distribution during terminal phase in Balb/c mouse at 50 mg/kg, ip by LC-MS/MS analysis; assay type: ADME, organism-based; conditions: in vivo, read-out: Vz/F; in short: as §4
[32] = Tmax in Plasmodium chabaudi infected Balb/c mouse at 50 mg/kg, ip by LC-MS/MS analysis; assay type: ADME, organism-based; conditions: in vivo; in short: as §4
[33] = Mean residence time (last) in Balb/c mouse at 50 mg/kg, ip by LC-MS/MS analysis; assay type: ADME, organism-based; conditions: in vivo; in short: as §4
[34] = Cmax in Plasmodium chabaudi infected Balb/c mouse at 50 mg/kg, ip by LC-MS/MS analysis; assay type: ADME, organism-based; design: dose 50 mg/kg, route intraperitoneal; conditions: in vivo; in short: as §4
Plasmodium chabaudi [35] = test: Antimalarial activity against Plasmodium chabaudi infected in Balb/c mouse assessed as parastemia at 50 mg/kg, ip measured 13 day postinoculation; assay type: functional; in short: as §5
Brain = test: Prodrug activation in Plasmodium chabaudi infected Balb/c mouse brain assessed as mefloquine level at 50 mg/kg, ip at 24 hrs by LC-MS/MS analysis; assay type: organism-based; conditions: in vivo; in short: as §6
[36] = Terminal half life in Balb/c mouse at 50 mg/kg, ip by LC-MS/MS analysis; assay type: ADME, organism-based; conditions: in vivo, read-out: beta t1/2 (converted); in short: as §4
[37] = Mean residence time (infinity) in Balb/c mouse at 50 mg/kg, ip by LC-MS/MS analysis; assay type: ADME, organism-based; conditions: in vivo; in short: as §4
[38] = Stability in human plasma after 120 mins by LC/MS analysis; assay type: ADME, cell-free; conditions: read-out: Stability; in short: as §3
Plasmodium berghei [39] = test: Antimalarial activity against Plasmodium berghei infected in Swiss-Webster mouse assessed as mouse survival at 9.5 mg/kg qd for 4 days administered via oral gavage; assay type: functional, organism-based
In short: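 Female Swiss-Webster mice (n = 5 per arm) were inoculated with 10^6 P. berghei parasites. Oral gavage once daily for 4 days, starting on the day of inoculation; doses were equimolar across compounds. Parasitemia, morbidity and survival were followed daily for 28 days, with euthanasia as the protocol required.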

Q: What does the source list for `O[C@@H](c1cc(C(F)(F)F)nc2c(C(F)(F)F)cccc12)[C@H]1CCCCN1` (racemic) [(S,R)-MEFLOQUINE]?
A: Activity (Plasmodium chabaudi [1]): 0%; EC50 (Plasmodium falciparum): 2.5 nM; Activity (Plasmodium chabaudi [2]): 0.02%; Activity (Plasmodium berghei [3]): Active; Activity (Plasmodium chabaudi [4]): 4.8%; concentration at 24 h [5]: 1400 ng/mL; remaining at 4 h [6]: 95%; inhibition (Plasmodium berghei [7]): Active; remaining at 4 h [8]: 97%; blood plasma ratio [9]: 1.6; Tmax [10]: 5 min

Q: What does the source list for `O=C(O[C@H]1CCC[C@@]2(C1)OOC1(O2)C2CC3CC(C2)CC1C3)N1CCCC[C@@H]1[C@@H](O)c1cc(C(F)(F)F)nc2c(C(F)(F)F)cccc12` (some centres undefined)?
A: AUC(0-inf) [11]: 34100 ng·h/mL; Activity (Plasmodium chabaudi [12]): 0%; Vd/F [13]: 45.5 L/kg; CL/F [14]: 24.5 mL/min/kg; Activity (Plasmodium chabaudi [15]): 33%; Activity (Plasmodium chabaudi [16]): 0.65%; Cmax [17]: 3620 ng/mL; MRT inf [18]: 10.6 h; Activity (Plasmodium chabaudi [19]): 4.5%; EC50 (Plasmodium falciparum): 3 nM; Drug metabolism (Plasma [20]): metabolite_detected; CL/F [21]: 61.2 mL/min/kg; Tmax [22]: 30 min; Activity (Plasmodium chabaudi [23]): 5.4%; Drug metabolism (Plasma [24]): metabolite_notdetected; half-life [25]: 516 min; MRT last [26]: 6.43 h; Activity (Plasmodium chabaudi [27]): 4.8%; AUC(0-inf) [28]: 13600 ng·h/mL; remaining at 4 h [6]: 85%; Tmax [29]: 1 h; Activity (Plasmodium chabaudi [30]): 0.7%; remaining at 4 h [8]: 94%; blood plasma ratio [9]: 0.7; Vd/F [31]: 17.8 L/kg; Tmax [32]: 2 h; MRT last [33]: 6.93 h; Cmax [34]: 1570 ng/mL; Activity (Plasmodium chabaudi [35]): 0%; Drug metabolism (Brain): 250 ng/mL; half-life [36]: 505 min; MRT inf [37]: 11 h

Q: What does the source list for `CC(C)(N)CNC(=O)C[C@H]1CC[C@]2(CC1)OOC1(O2)C2CC3CC(C2)CC1C3` (some centres undefined)?
A: EC50 (Plasmodium falciparum): 2.5 nM; blood plasma ratio [9]: 1.5

Q: Which results are given for `CC(C)(N)CNC(=O)O[C@H]1CCC[C@@]2(C1)OOC1(O2)C2CC3CC(C2)CC1C3` (some centres undefined)?
A: remaining at 2 h [38]: 97%; EC50 (Plasmodium falciparum): 2.7 nM; Activity (Plasmodium berghei [39]): Active

Q: With `C[C@@H]1CC[C@H]2[C@@H](C)C(=O)O[C@@H]3O[C@@]4(C)CC[C@@H]1[C@]32OO4` [ARTEMISININ] as the molecule, how does the EC50 (Plasmodium falciparum) read?
A: Its EC50 is 9.3 nM.
